Measurements reported in ChEMBL document CHEMBL1944518, “AlCl3 induced (hetero)arylation of 2,3-dichloroquinoxaline: a one-pot synthesis of mono/disubstituted quinoxalines as potential antitubercular agents” (Bioorg Med Chem, 2012).

Legend:
[1] = molecular target: T1, Secreted chorismate mutase (Mycobacterium tuberculosis) (UniProt P9WIB9); test: Inhibition of Mycobacterium tuberculosis chorismate mutase expressed in Escherichia coli BL21 assessed as conversion of chorismate to prephenate at 50 uM after 5 mins by Spectrophotometry
T1 sequence (whole entry): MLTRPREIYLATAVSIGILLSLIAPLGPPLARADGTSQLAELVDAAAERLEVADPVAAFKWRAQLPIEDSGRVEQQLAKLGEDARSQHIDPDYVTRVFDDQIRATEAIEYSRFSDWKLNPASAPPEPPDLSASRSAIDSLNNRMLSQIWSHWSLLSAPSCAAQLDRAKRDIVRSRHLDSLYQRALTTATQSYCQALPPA
In short: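 MtCM purified by Ni-NTA from BL21(DE3) carrying pET22b/MtCM; 180 pmol started on 4 mM chorismate (Tris-HCl pH 7.5, EDTA, BSA, β-mercaptoethanol) with effector at 50 μM, 37 °C, 5 min, quenched with 1 N HCl. Absorbance at 274 nm, corrected for compound and no-enzyme blanks; % inhibition = 100 − residual activity.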

[2] = molecular target: T1, Secreted chorismate mutase (Mycobacterium tuberculosis); test: (§1) Inhibition of Mycobacterium tuberculosis chorismate mutase expressed in Escherichia coli BL21 assessed as conversion of chorismate to prephenate after 5 mins by Spectrophotometry
[3] = molecular target: T2, Secreted chorismate mutase (Mycobacterium tuberculosis, UniProt P9WIB9); test: as §1
T2 sequence (P9WIB9 whole entry): T1 sequence (whole entry)

## Oc1ccc2ccccc2c1-c1nc2ccccc2nc1-c1c[nH]c2ccc(Br)cc12
[1]
  inhibition: 35%

## COc1ccc2c(-c3nc4ccccc4nc3-c3c[nH]c4ccccc34)c[nH]c2c1
[1]
  inhibition: 45%

## COc1ccc2c(-c3nc4ccccc4nc3Cl)c[nH]c2c1
[1]
  inhibition: 42%

## Oc1ccc(-c2nc3ccccc3nc2Cl)c(O)c1
[1]
  inhibition: 31%

## COc1ccc2[nH]cc(-c3nc4ccccc4nc3Cl)c2c1
[1]
  inhibition: 36%

## Brc1ccc2[nH]cc(-c3nc4ccccc4nc3-c3c[nH]c4ccccc34)c2c1
[1]
  inhibition: 31%

## Fc1cc2[nH]cc(-c3nc4ccccc4nc3Cl)c2cc1F
[1]
  inhibition: 64%
[2]
  inhibition: Dose-dependent effect
[3]
  IC50: 19.7 µM

## Oc1ccc(-c2nc3ccccc3nc2Cl)c2ccccc12
[1]
  inhibition: 35%

## Oc1ccc(-c2nc3ccccc3nc2-c2c[nH]c3ccc(Br)cc23)c(O)c1
[1]
  inhibition: 21%

## Fc1cc2[nH]cc(-c3nc4ccccc4nc3-c3c[nH]c4ccc(Br)cc34)c2cc1F
[1]
  inhibition: 27%
